The data set concerns MS2 coat protein. Briefly: apparent Kd, MS2 coat protein; higher = weaker binding; RNA-MaP array; FMN 200 µM where present. Put shortly: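 Apparent Kd: the median of filtered binding-curve fits from single clusters. Designs were transcribed on Illumina sequencing-chip clusters by stalled E. coli RNA polymerase and titrated with SNAP-549-labelled MS2 coat protein from 0.7 or 1.5 nM, doubling to 3 µM, in 100 mM Tris-HCl pH 7.5, 80 mM KCl, 4 mM MgCl2, BSA, DTT, yeast tRNA and Tween-20. Each series ran without and then with constant ligand, and green signal was normalised to red-channel RNA signal and control-cluster median Fmax.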

Where [1] appears, read: designed as: OFF switch for flavin mononucleotide, no ligand.
The mark [2] stands for this setting: ligand present: flavin mononucleotide, designed as: OFF switch for flavin mononucleotide.
Where [3] appears, read: designed as: ON switch for flavin mononucleotide, no ligand.
Where [4] appears, read: ligand present: flavin mononucleotide, designed as: ON switch for flavin mononucleotide.

This note sets out measurements from the EternaBench riboswitch data.

Usually apparent Kd stands for the concentration giving half-maximal binding under the conditions of the assay.

For “AAGAAGUCAGGAUAUCGUGCUCGUCACUUGCGUGAUGAGUACGAGAAGGGACAUGAGGAUCACCCAUGUAAAGA”, the “apparent Kd” value under setting [1] is 52.4 nM and the “apparent Kd” value under setting [2] came out at 52.5 nM.
Regarding “GCUGCAAAGUAAGGAUAUGCCUAGGAAACCUAGGCAGAAGGUACAUGAGGAUCACCCAUGUUAACUCAAAGAGAAUAAAGCAGC”, the “apparent Kd” value is, setting by setting: under setting [1], 16.8 nM; under setting [2], 28.6 nM.
In the case of “UAUCGGAGCAGAGGAUAUUACAUGAGGAUCACCCAUGUAUGAACCAAUAGCUGGAAACAGCAAUGUAAGAAGGCUGCUCCGACA”, the “apparent Kd” value by setting is: under setting [1], 11.9 nM; under setting [2], 163 nM.
For the sequence “GCGCUUAUACAGAAGGCCAUAUACAUGAGGAUCACCCAUGUUACAUGGUGGAGGAUAUGUUAUUAAUUACAGGUAGAUGAGCGC”, the “apparent Kd” value was determined as 4.61 nM under setting [3] and 4.42 nM under setting [4].
In the case of “CUUUUGUGAGGAUAUCAGGUGUGCUAGCGUACUGGUACAUCUGAGAAGGCACAUGAGGAUCACCCAUGUUCCUC”, the “apparent Kd” value is, setting by setting: under setting [1], 42.2 nM; under setting [2], 238 nM.
For the sequence “AGUGUCGGCACAGGAUAUGAGAUGCCGGCAGACAUGAGGAUCACCCAUGUAAGCGAACCAGGCAGUCAGAAGGGUGAUCGACAA”, the “apparent Kd” value runs as follows: under setting [3], 46.8 nM; under setting [4], 24.4 nM.
“GGCUCGAGGGUCUCCGCGUUCACAUGAGGAUCACCCAUGUAACAGGAUAUCGGGCCAAAGGGCAGCGAGAAGGGUUACUUGGGC”: the “apparent Kd” value reads like this: under setting [1], 6.43 nM; under setting [2], 14.6 nM.
With “AAGGAUAGAGGAUAUAUAUAGAUACAGAUUCAUGUAGAACUACAUGAGGAUCACCCAUGUAGAAGGCUAUCCUA”, the “apparent Kd” value amounted to 15.7 nM under setting [1] and 60.4 nM under setting [2].
Turning to “AACCUAUUACAGAAGGCCAGCUACAUGAGGAUCACCCAUGUCGAGUCAUGGAGGAUAUGUAGUAACCUGCACGCGGGCGGAUAC”, the “apparent Kd” value turned out to be 50.7 nM under setting [3] and 7.18 nM under setting [4].
Consider “GUGUAGAUAGGAUAUGCUGGAAUCUAGCGAAGCUAGGUUCCACAUGAGGAUCACCCAUGUAGAAGGGUCUACAC”, for which the “apparent Kd” value is, setting by setting: under setting [1], 200 nM; under setting [2], 54 nM.
Consider “AAUUCAAACAGAGGAUAUUGUUUAUCUCUAUUGCAAGAAGGCUGAUCUUACUACUUACUUAUGAAACAUGAGGAUCACCCAUGU”, for which the “apparent Kd” value under setting [3] amounted to 36.6 nM and the “apparent Kd” value under setting [4] was found to be 31.8 nM.
Take “AUCAGCUCGUGAGGAUAUACGUCACUGCUUCGGCAGUGUGGUAAGAUCACAUGAGGAUCACCCAUGUAGAAGGCACGAGCUGAU”: the “apparent Kd” value is, setting by setting: under setting [1], 21.4 nM; under setting [2], 471 nM.
Regarding “AGGCCGCUACGCCGGCUUCACGCACAGGAUAUGCAGUUACAUGAGGAUCACCCAUGUGGCCAUGUGCAGAAGGGUGGUUCGUGA”, the “apparent Kd” value amounted to 22.1 nM under setting [3] and 5.44 nM under setting [4].
“UGUGAGUUGAUGUUAGAUCGGAGUACAUGAGGAUCACCCAUGUAGGAUAUUCAAAGACGCAGAUAGAAGAAGGACAUAGGUUUC”: the “apparent Kd” value is 15.2 nM under setting [1] and 14.3 nM under setting [2].
On the same counts, the results for “CAGUACUGAGGAUAUACAUGAGGAUCACCCAUGUGUUCGUGGUAGGAUAUCCGCAAAAGUAGAAGCCAGAAGGAGAUGUGCGUG” are 17.7 nM and 13.9 nM.
As to “UUUUAACAUGAGGAUCACCCAUGUGAGGAUAUCGAUAUUUAUAUUAAUAUUAAUAAAACGAGAAGGCACAUUUU”, the “apparent Kd” value is, setting by setting: under setting [1], 71 nM; under setting [2], 87.2 nM.
For “GUAGCAUACCGAGGAUAUUCAGGGCGUGGAUAUACAUGAGGAUCACCCAUGUGGCGAAAGCCUAGGGAGAAGGCGGAAUGCUAC”, the “apparent Kd” value runs as follows: under setting [3], 23.6 nM; under setting [4], 17 nM.
For the sequence “GUCAGCUCGUGAGGAUAUACAUGAUAGAUCGAUUAAUUAAUUAAUUUAACAUGAGGAUCACCCAUGUAGAAGGUACGAGCUGAC”, the “apparent Kd” value under setting [1] was found to be 52 nM and the “apparent Kd” value under setting [2] came out at 66.3 nM.
For the sequence “GAUGACAUGAGGAUCACCCAUGUGAUGGUUUGAGGUGGUUACAGAAGGGACGUAUAGUGGUGUGGUCAGGAUAUGUAGAAUCUU”, the “apparent Kd” value amounted to 157 nM under setting [3] and 42.1 nM under setting [4].
For the sequence “CUAAAUCAUGUAGGAUAUGCGUGGCGAAGCUAUGCAGAAGGACAUGAGGAUCACCCAUGUCUAUCCGUCUGCGUACAGACGGAA”, the “apparent Kd” value stood at 25.1 nM under setting [1] and 186 nM under setting [2].
For “GGAUCGAAUGUGAGGAUAUGCUGGUCCUUGGAUCAGCAGAAGGCACAUGAGGAUCACCCAUGUUUCCACGGUCC”, the “apparent Kd” value stood at 127 nM under setting [1] and 869 nM under setting [2].
For the sequence “AGAAACUACGAGAAGGACAUAUGACUAAGACUAAACAUGAGGAUCACCCAUGUAGGAUAUCGUAGUUUCAGGAUCGUGAGAUCA”, the “apparent Kd” value under setting [1] worked out at 5.75 nM and the “apparent Kd” value under setting [2] amounted to 7.87 nM.
“UUGUUGUGUGUAGGAUAUGCAUAUUAUUAUUAUGCAGAAGGACAUGAGGAUCACCCAUGUGUAUUAUUAUUAUAUAUUAUAUAU”: the “apparent Kd” value came to 24.6 nM under setting [1] and 38 nM under setting [2].
On to “AAUUUCAGAAGAGGAUAUUGACAUGAGGAUCACCCAUGUAUUUGGGAAUGUUUACUGAAUUCUUACAAGAAGGUUUACGAACUU”, for which the “apparent Kd” value was determined as 98 nM under setting [1] and 79.7 nM under setting [2].
For “GGUCCAUCAUGAGGAUAUGGCACCUUAUUGGUGCCAGAAGGCAUGUGUAUACACAUGAGGAUCACCCAUGUAAUAAAUUGGACC”, the “apparent Kd” value under setting [3] was 144 nM and the “apparent Kd” value under setting [4] was 22.2 nM.
With “GUGCGGAACCUAGGAUAUCCGACAUGGACAGGUGGUAAGUCUCCCACAUGAGGAUCACCCAUGUAGGAGAAGGAGGAUCACGGG”, the “apparent Kd” value reads like this: under setting [1], 6.84 nM; under setting [2], 7.39 nM.
Take “UAGCUCUCGGCAGGAUAUCCUGCAUAAUGUCGAGUCCGCGCCCGGACAUGAGGAUCACCCAUGUAGGAGAAGGGCCCACGGGCU”: the “apparent Kd” value reads like this: under setting [1], 24.2 nM; under setting [2], 45.5 nM.
As for “AAAGAUCCUCAGAAGGGCUCGUCCUAUAAGAUAGCAGGAUAUGAGGAGAUUGCCAAACAUGAGGAUCACCCAUGUAGUUGGAGU”, the “apparent Kd” value is, setting by setting: under setting [3], 83.5 nM; under setting [4], 14.8 nM.
As for “UCCUUAUCGGUCAGGAUAUACACCCGUUUCUCCUUGUAGAAGGGACAUGAGGAUCACCCAUGUACUGUACAUUU”, the “apparent Kd” value came out at 30 nM under setting [1] and 31 nM under setting [2].
As for “AAAUGAUAGUCAGGAUAUAAGUUGGAGCCUCGGUCGCACAUGAGGAUCACCCAUGUGUCUUGGAUUUAGAAGGGACAGAUGGGC”, the “apparent Kd” value by setting is: under setting [3], 682 nM; under setting [4], 648 nM.
Take “GGAAUAUUUACAGGAUAUCAUUUGUAAAUUCGAUGAGAAGGGUAGAUGUCUUACACGACUUGUUACAUGAGGAUCACCCAUGUU”: the “apparent Kd” value came out at 43.3 nM under setting [3] and 33.3 nM under setting [4].
For the sequence “AUCUUUAACAUAGGAUAUAGUAUGAAGGUUUAUUUAGAAGGAUGUCACAUGAGGAUCACCCAUGUAUUAGGAUUACCCAUGUAU”, the “apparent Kd” value under setting [1] is 30.1 nM and the “apparent Kd” value under setting [2] turned out to be 23.1 nM.
On the same counts, the results for “AACAGACGUGCUCUGAGUCCACAUGAGGAUCACCCAUGUGAGAGAAGGACCCUCGAGAGAGUUGGGUAGGAUAUCUCCGAUGGG” are 27 nM and 80.5 nM.
As for “ACCUUACAUGAGGAUCACCCAUGUUAGGAUAUCUCGCUUGCGCAAUCACAACGCAAGCAGAGAAGGGACGCGGG”, the “apparent Kd” value is 29.1 nM under setting [1] and 33.4 nM under setting [2].
With “GUUAAACAUGAGGAUCACCCAUGUCAAUGUAGUCGAGGAUAUGGGCAGCUAUGAGGCGUACUAGAAGGCGAAGAGU”, the “apparent Kd” value was found to be 361 nM under setting [3] and 178 nM under setting [4].
Take “CCUGAGUCAGGAUAUUGUACCGGCCUGAAGCCAGACCGACCCAAGAAGGGACAUGAGGAUCACCCAUGUGAAAA”: the “apparent Kd” value reads like this: under setting [1], 23.1 nM; under setting [2], 24.7 nM.
“GUAUCGUGAGGAUAUCAUGAUUGACUUUUAUUUUGUCAGCGUGAGAAGGCACAUGAGGAUCACCCAUGUGAUUA”: the “apparent Kd” value is, setting by setting: under setting [1], 22.6 nM; under setting [2], 50.5 nM.
As for “CUCCGGCGUGUAGGAUAUGGAUCCGAUUAGGAUCCAGAAGGACAUGAGGAUCACCCAUGUACAUGUAAACAGUCAUCACCGGAC”, the “apparent Kd” value was 8.66 nM under setting [1] and 67.6 nM under setting [2].
For the sequence “AUCUCAGGACGAGGAUAUCAAUACAUGAGGAUCACCCAUGUAUGAUUACUGUGAUCCUCUAAGGCUGAGAAGGCGUCCCAAUUA”, the “apparent Kd” value was determined as 20.4 nM under setting [1] and 8.37 nM under setting [2].
Consider “ACUAAACGAGGAUAUACUGACAGGCCUCAAACAUACAUCAAACAUGAGGAUCACCCAUGUAGAAGGCGUAAACU”, for which the “apparent Kd” value under setting [1] was 34.5 nM and the “apparent Kd” value under setting [2] was 25.1 nM.
On the same counts, the results for “UGAGCAUGAGGAUAUACAAGGCGUGCCGUAGCACGAGGUCUACAUGAGGAUCACCCAUGUAGAAGGCAUGUUCU” are 16.8 nM and 36.9 nM.
As to “AGCUACGUUUCGUAGCAGCUAGGUGAGGAUAUUCAAUUUUUCACAUGAGGAUCACCCAUGUAUGUGAAGAAGGCGCCUAGAAAG”, the “apparent Kd” value turned out to be 13.3 nM under setting [3] and 4.77 nM under setting [4].
In the case of “GGACAUUUACAGAAGGGCAAAUUUUAUAUUGAAUAUUUAGUUCUGAUUUGCAGGAUAUGUUUUACAUGAGGAUCACCCAUGUCC”, the “apparent Kd” value runs as follows: under setting [3], 59.9 nM; under setting [4], 27.9 nM.
On to “UGAUAGGACAGAGGAUAUACGUGCUAGAGAUACUAGCUACAAAUCCUUACAUGAGGAUCACCCAUGUAGAAGGCUGUCCUAUCU”, for which the “apparent Kd” value amounted to 19.3 nM under setting [1] and 39.4 nM under setting [2].
Turning to “GAUCCUUCUGUUAGGAUAUGCUUUGGGCUUUCGCAGCAGAAGGAACAUGAGGAUCACCCAUGUCCGAUGCCGUC”, the “apparent Kd” value under setting [1] turned out to be 77.5 nM and the “apparent Kd” value under setting [2] came out at 81.3 nM.
As to “UUUACAUGAGGAUCACCCAUGUAUAGAACGGUUAAUCAAAGUGAGGAUAUACAUAAUUUUGUAUUGUAGAAGGCACUGGGUACA”, the “apparent Kd” value was determined as 15.2 nM under setting [3] and 19.3 nM under setting [4].
As to “GGUCGUCACAUUAACAUGAGGAUCACCCAUGUCAAAAGACAUGAGGAUAUGCAUCCUAAUUGGAUGCAGAAGGCAUGGACGACC”, the “apparent Kd” value reads like this: under setting [3], 507 nM; under setting [4], 32.7 nM.
In the case of “GUACUACCCACAGAUAACUUAGCCAGAAGGGUCUACAUGAGGAUCACCCAUGUGGUCCAAAGUGGACAGGAUAUGGAAACGGUU”, the “apparent Kd” value under setting [1] was found to be 139 nM and the “apparent Kd” value under setting [2] is 12.2 nM.
